Measurements of several laboratories.
Each line is one published result; the experiments were not run side by side.
Target: Mitogen-activated protein kinase 4 (MAPK4, Homo sapiens, UniProt P31152)

| SMILES | effect on | method | concentration | remaining binding [%] |
| --- | --- | --- | --- | --- |
| CS(=O)(=O)N1CCCC(NC(=O)[C@H](CCC2CCCCC2)NC(=O)c2ccc(CNC(=O)c3cnc4ccccn34)cc2)C1 (stereo partly drawn) | cell-free assay | competition with immobilised ligand | 0.1 µM | 100 |
| FC(F)(F)Oc1cccc(-c2cnc3ccc(-c4ccncc4)nn23)c1 | cell-free assay | competition with immobilised ligand | 5 µM | 100 |
| CC(=O)c1c(NS(C)(=O)=O)c2cc(-c3ccc(Cl)cc3)c(-c3ccc(Cl)cc3Cl)nc2n(C)c1=O | cell-free assay | competition with immobilised ligand | 1 µM | 100 |
| CN(C)c1nccc(-c2cnc3ncccn23)n1 | binding |  | 1 µM | 98 |
| O=C(NCC1CCOCC1)c1n[nH]cc1NC(=O)c1c(F)cccc1F | binding | competition with immobilised ligand | 1 µM | 99 |
| Cn1nc(C(F)(F)F)cc1-c1cnc(N2CCc3cc(S(=O)(=O)Nc4c(F)cc(Cl)cc4F)cc(N4CCCC4=O)c32)nc1 | cell-free assay | competition with immobilised ligand | 1 µM | 100 |
| C=CC(=O)N1CCC(C(=O)NCC(=O)N2CCN(c3nc(-c4cnc(N)nc4C(F)F)nc(N4CCOCC4)n3)CC2)CC1 | binding | competition with immobilised ligand | 1 µM | 97 |
| C[C@@H]1CCN(c2nccc(-c3cnn4ncccc34)n2)C1 | binding |  | 1 µM | 100 |
| O=C(c1ccc(Nc2nccc(-c3cc4ccccc4s3)n2)cc1)N1CCC(N2CCCC2)CC1 | binding | competition with immobilised ligand | 1 µM | 74 |
| COc1ncc2cc3ccccc3nc2c1C#N | cell-free assay | competition with immobilised ligand | 5 µM | 100 |
| CCS(=O)(=O)c1cc2cc(C[C@](O)(CC(C)(C)c3ccc(F)cc3C(N)=O)C(F)(F)F)[nH]c2cn1 | cell-free assay | competition with immobilised ligand | 1 µM | 100 |
| CN(CCCC(F)(F)F)c1nccc(-c2cnn3ncccc23)n1 | binding |  | 1 µM | 100 |
| COc1cnc(Nc2cccc(S(N)(=O)=O)c2)nc1N1CCN(c2ccccc2)C(=O)C1 | binding | competition with immobilised ligand | 1 µM | 99 |
| C[C@@H](c1ccc(-n2cnc3c(N)ncnc32)cc1)N1CCc2nn(C)c(Cc3ccccc3)c2C1=O | binding | competition with immobilised ligand | 0.1 µM | 87 |
| CCOCCn1cc(C(=O)Nc2ccc(-n3nc(-c4cccnc4)cc3C(F)(F)F)cn2)ccc1=O | cell-free assay | competition with immobilised ligand | 1 µM | 100 |
| CN(C)c1ncc(F)c(-c2cnn3ncccc23)n1 | binding |  | 1 µM | 100 |
| O=C(c1ccc(Nc2ncc(Cl)c(-c3ccc(Cl)s3)n2)cc1)N1CCC(N2CCCC2)CC1 | binding | competition with immobilised ligand | 1 µM | 0.3 |
| N[C@@H]1CCN(c2nccc(-c3cnn4ncccc34)n2)C1 | binding |  | 1 µM | 100 |
| O=C(Nc1ccc(Oc2ccc(F)cc2)cc1)N1CCc2ncccc2[C@H]1c1ccc(F)cc1 | cell-free assay | competition with immobilised ligand | 1 µM | 95 |
| c1cnn2ncc(-c3ccnc(N4CCC45COC5)n3)c2c1 | binding |  | 1 µM | 83 |
| O=C(NCCCN1CCOCC1)c1ccc(Nc2nccc(-c3cc4ccccc4s3)n2)cc1 | binding | competition with immobilised ligand | 1 µM | 88 |
